Source: ChEMBL document CHEMBL3259543 (Bioorg Med Chem Lett, 2014)

Assays:
[1] = biological target: Protease (Human immunodeficiency virus 1) (UniProt Q9YQ12); assay: Inhibition of purified HIV-1 protease using [Arg-Glu(EDANS)-Ser-Gin-Asn-Tyr-Ile-Val-Gin-Lys(dabcyl)-Arg) as fluorogenic substrate at 10 nM by fluorescence assay
Protease [2] = biological target: T1, Protease (Human immunodeficiency virus 1, UniProt Q9YQ12); assay: Inhibition of purified HIV-1 protease using [Arg-Glu(EDANS)-Ser-Gin-Asn-Tyr-Ile-Val-Gin-Lys(dabcyl)-Arg) as fluorogenic substrate by fluorescence assay
T1 sequence (Q9YQ12 whole entry): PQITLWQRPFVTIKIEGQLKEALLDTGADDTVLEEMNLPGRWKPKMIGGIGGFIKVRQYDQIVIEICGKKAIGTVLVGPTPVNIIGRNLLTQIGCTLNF
Procedure, shortened: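 Wild-type HIV-1 protease, cloned, expressed in Escherichia coli and purified. Inhibitors dissolved in DMSO and diluted. Incubation at 30 °C in 0.1 M sodium acetate, 1 M NaCl, 1 mM DTT, 1 mM EDTA, 3% DMSO, pH 5.0, with the EDANS/dabcyl fluorogenic peptide substrate. Cleavage read by fluorescence in a microplate reader.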

Protease [3] = biological target: T1, Protease; assay: Inhibition of purified HIV-1 protease using [Arg-Glu(EDANS)-Ser-Gin-Asn-Tyr-Ile-Val-Gin-Lys(dabcyl)-Arg) as fluorogenic substrate at 0.08 ng/ml by fluorescence assay
Protease [4] = biological target: T1, Protease; assay: Inhibition of purified HIV-1 protease using [Arg-Glu(EDANS)-Ser-Gin-Asn-Tyr-Ile-Val-Gin-Lys(dabcyl)-Arg) as fluorogenic substrate at 2 ng/ml by fluorescence assay
Protease [5] = biological target: T1, Protease; assay: Inhibition of purified HIV-1 protease using [Arg-Glu(EDANS)-Ser-Gin-Asn-Tyr-Ile-Val-Gin-Lys(dabcyl)-Arg) as fluorogenic substrate at 10 ng/ml by fluorescence assay
Protease [6] = biological target: T1, Protease; assay: Inhibition of purified HIV-1 protease using [Arg-Glu(EDANS)-Ser-Gin-Asn-Tyr-Ile-Val-Gin-Lys(dabcyl)-Arg) as fluorogenic substrate at 0.4 ng/ml by fluorescence assay
Protease [7] = biological target: T1, Protease; assay: Inhibition of purified HIV-1 protease using [Arg-Glu(EDANS)-Ser-Gin-Asn-Tyr-Ile-Val-Gin-Lys(dabcyl)-Arg) as fluorogenic substrate at 50 ng/ml by fluorescence assay

Sequence of Protease (Human immunodeficiency virus 1) (Q9YQ12 as listed by the source): as the sequence (Q9YQ12 whole entry) above

| inhibition [1] [%] | IC50 (Protease [2]) [nM] | Inhibition (Protease [3]) [%] | Inhibition (Protease [4]) [%] | Inhibition (Protease [5]) [%] | Inhibition (Protease [6]) [%] | Inhibition (Protease [7]) [%] | Compound |
| --- | --- | --- | --- | --- | --- | --- | --- |
|  | 0.36 | 40.6 | 103 | 100 | 59.6 | 97 | CO[C@@H]1CO[C@H]2[C@@H]1OC[C@@H]2OC(=O)N[C@@H](Cc1ccccc1)[C@H](O)CN(CC(C)C)S(=O)(=O)c1ccc(N)cc1 |
|  | 0.11 | 53.7 | 93.1 | 100 | 62.6 | 93.1 | COc1ccc(S(=O)(=O)N(CC(C)C)C[C@@H](O)[C@H](Cc2ccccc2)NC(=O)O[C@H]2CO[C@H]3[C@@H]2OC[C@H]3O[N+](=O)[O-])cc1 |
|  | 0.12 | 47.2 | 94.2 | 98.6 | 75.7 | 94.7 | CC(C)CN(C[C@@H](O)[C@H](Cc1ccccc1)NC(=O)O[C@H]1CO[C@H]2[C@@H]1OC[C@H]2O[N+](=O)[O-])S(=O)(=O)c1ccc(N)cc1 |

The next lines start with the compound.

| Compound | inhibition [1] [%] | IC50 (Protease [2]) [nM] | Inhibition (Protease [3]) [%] | Inhibition (Protease [4]) [%] | Inhibition (Protease [5]) [%] | Inhibition (Protease [6]) [%] | Inhibition (Protease [7]) [%] |
| --- | --- | --- | --- | --- | --- | --- | --- |
| CC(C)(C)NC(=O)[C@@H]1CN(Cc2cccnc2)CCN1C[C@@H](O)C[C@@H](Cc1ccccc1)C(=O)N[C@H]1c2ccccc2C[C@H]1O | 96.9 |  |  |  |  |  |  |
| COc1ccc(S(=O)(=O)N(CC(C)C)C[C@@H](O)[C@H](Cc2ccccc2)NC(=O)O[C@H]2CO[C@H]3[C@@H]2OC[C@H]3O)cc1 |  | 0.1 | 51.4 | 99.5 | 98 | 74.2 | 97.2 |
| CC(C)CN(C[C@@H](O)[C@H](Cc1ccccc1)NC(=O)O[C@H]1CO[C@H]2[C@@H]1OC[C@H]2O)S(=O)(=O)c1ccc(N)cc1 |  | 0.43 | 33.7 | 80.7 | 95.4 | 57.7 | 98.3 |
| COc1ccc(S(=O)(=O)N(CC(C)C)C[C@@H](O)[C@H](Cc2ccccc2)NC(=O)O[C@H]2CO[C@H]3[C@@H]2OC[C@H]3OC)cc1 |  | 0.05 | 53.7 | 93.5 | 102 | 83.2 | 96.2 |
